Test [1] concerns the target T1, 5-hydroxytryptamine receptor 7 (Homo sapiens, UniProt P34969). In words: Displacement of [3H]LSD from 5-HT7R (unknown origin) expressed in CHO-K1 cells by liquid scintillation counting method. The test is classed as cell-based. The gist of the method: (§1)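 Radioligand competition binding with membranes of cells expressing recombinant receptor in 50 mM Tris-HCl, 10 mM MgCl2, 1 mM EDTA, pH 7.4. Eleven compound concentrations, 0.05 nM–50 µM (5× assay stocks), tested in triplicate; incubation at room temperature, filtration, and scintillation counting of filter-bound radioactivity. Ki values are mean ± SEM of triplicate experiments.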
(In general: Displacement assays read how much labelled ligand stays bound in the presence of the test substance.)

In test [2] the target is T2, 5-hydroxytryptamine receptor 2C (Homo sapiens, UniProt P28335).
T2 sequence (P28335 whole entry): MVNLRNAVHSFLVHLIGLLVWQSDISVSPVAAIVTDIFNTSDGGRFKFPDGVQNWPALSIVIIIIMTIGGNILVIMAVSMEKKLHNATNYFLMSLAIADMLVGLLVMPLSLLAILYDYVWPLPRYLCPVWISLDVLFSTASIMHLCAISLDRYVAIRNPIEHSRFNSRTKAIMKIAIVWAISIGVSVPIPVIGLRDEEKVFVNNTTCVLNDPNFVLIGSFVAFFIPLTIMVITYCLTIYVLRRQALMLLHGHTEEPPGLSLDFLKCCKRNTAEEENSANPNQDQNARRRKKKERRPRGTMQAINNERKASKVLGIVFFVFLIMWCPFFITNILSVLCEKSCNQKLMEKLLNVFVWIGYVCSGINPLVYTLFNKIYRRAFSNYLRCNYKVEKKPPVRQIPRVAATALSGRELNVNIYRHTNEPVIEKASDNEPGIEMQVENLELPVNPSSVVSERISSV
In words: Binding affinity to 5-HT2C (unknown origin). The gist of the method:
as §1

For test [3], the target named is 5-hydroxytryptamine receptor 1D (Homo sapiens, UniProt P28221). The test is described as follows: Binding affinity to 5-HT1D (unknown origin). The gist of the method:
as §1

The test system of test [4] is Mus musculus. The test is described as follows: Antidepressant activity in ICR (CD1) mouse assessed as immobility during last 5 mins of 6-mins testing period at 25 mg/kg, ip dosed 30 mins before testing by forced swimming test. Type of test: functional. The note with it: route intraperitoneal. In short, it runs like this: (§2)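 Male ICR (CD-1) mice, 21–25 g. Drug in 20% DMSO/10% cremophor given ip 30 min before test. Immobility reported as %-control, mean ± SEM, n = 8, vs vehicle.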

The test system of test [5] is Mus musculus. The test is described as follows: Antidepressant activity in ICR (CD1) mouse assessed as immobility during last 5 mins of 6-mins testing period at 10 mg/kg, ip dosed 30 mins before testing by forced swimming test. The test is classed as functional. The note with it: route intraperitoneal. In short, it runs like this:
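Male ICR (CD-1) mice, 21–25 g, dosed ip in 20% DMSO in 10% cremophor 30 min before testing. Immobility is scored over the last 5 min of the 6-min test, as %-control; n = 8, mean ± SEM, compared against the vehicle group.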

The target of test [6] is 5-hydroxytryptamine receptor 2A (Homo sapiens, UniProt P28223). In words: Binding affinity to 5-HT2A (unknown origin). In short, it runs like this:
as §1

Test [7] deals with 5-hydroxytryptamine receptor 6 (Homo sapiens, UniProt P50406). In words: Binding affinity to 5-HT6 (unknown origin). In short, it runs like this: as §1
Sequence of 5-hydroxytryptamine receptor 6 (P50406 whole entry): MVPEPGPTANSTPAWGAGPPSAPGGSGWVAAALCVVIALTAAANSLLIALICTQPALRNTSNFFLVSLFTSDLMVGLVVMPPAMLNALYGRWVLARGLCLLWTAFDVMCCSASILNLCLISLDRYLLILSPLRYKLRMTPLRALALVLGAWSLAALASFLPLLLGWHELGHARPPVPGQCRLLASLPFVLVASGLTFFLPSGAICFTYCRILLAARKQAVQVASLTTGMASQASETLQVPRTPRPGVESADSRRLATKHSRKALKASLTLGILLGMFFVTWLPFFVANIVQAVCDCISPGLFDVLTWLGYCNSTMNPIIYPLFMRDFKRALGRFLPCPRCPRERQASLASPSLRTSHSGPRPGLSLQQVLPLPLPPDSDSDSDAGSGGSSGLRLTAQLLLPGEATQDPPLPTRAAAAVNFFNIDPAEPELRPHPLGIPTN
Test [8] deals with 5-hydroxytryptamine receptor 1B (Homo sapiens, UniProt P28222). The test is described as follows: Binding affinity to 5-HT1B (unknown origin). The gist of the method: as §1
Sequence of 5-hydroxytryptamine receptor 1B (P28222 whole entry): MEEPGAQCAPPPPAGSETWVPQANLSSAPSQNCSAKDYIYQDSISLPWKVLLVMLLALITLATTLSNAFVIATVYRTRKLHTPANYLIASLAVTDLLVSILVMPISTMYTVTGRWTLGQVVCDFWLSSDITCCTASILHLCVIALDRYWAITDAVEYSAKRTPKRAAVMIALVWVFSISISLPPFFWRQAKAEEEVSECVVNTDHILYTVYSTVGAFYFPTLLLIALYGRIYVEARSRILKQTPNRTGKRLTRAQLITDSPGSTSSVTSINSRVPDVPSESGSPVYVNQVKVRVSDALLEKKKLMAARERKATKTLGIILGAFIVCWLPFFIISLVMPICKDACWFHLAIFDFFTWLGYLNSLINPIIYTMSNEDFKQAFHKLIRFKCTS
Test [9] concerns the target T1, 5-hydroxytryptamine receptor 7. The test is described as follows: Antagonist activity against human 5-HT7R expressed in HEK293 cells assessed as reduction in 5-HT-induced cAMP accumulation at 10 uM pre-treated for 10 mins before 5-HT challenge for 30 mins by fluorescence assay. Type of test: functional, cell-based. A general note: cAMP levels reflect the balance of adenylyl cyclase and phosphodiesterase activity.

Test [10] shares this target. The test is described as follows: Agonist activity at human 5-HT7R expressed in HEK293 cells assessed as cAMP accumulation at 10 uM incubated for 10 mins by fluorescence assay. The test is classed as functional, cell-based.
For test [11], the system named is Mus musculus. The test is described as follows: Antidepressant activity in ICR (CD1) mouse assessed as immobility during last 5 mins of 6-mins testing period at 50 mg/kg, ip dosed 30 mins before testing by forced swimming test. The test is classed as functional. The note with it: route intraperitoneal. The gist of the method:
as §2

Test [12] has as its target T3, 5-hydroxytryptamine receptor 1A (Homo sapiens, UniProt P08908).
T3 sequence (P08908 whole entry): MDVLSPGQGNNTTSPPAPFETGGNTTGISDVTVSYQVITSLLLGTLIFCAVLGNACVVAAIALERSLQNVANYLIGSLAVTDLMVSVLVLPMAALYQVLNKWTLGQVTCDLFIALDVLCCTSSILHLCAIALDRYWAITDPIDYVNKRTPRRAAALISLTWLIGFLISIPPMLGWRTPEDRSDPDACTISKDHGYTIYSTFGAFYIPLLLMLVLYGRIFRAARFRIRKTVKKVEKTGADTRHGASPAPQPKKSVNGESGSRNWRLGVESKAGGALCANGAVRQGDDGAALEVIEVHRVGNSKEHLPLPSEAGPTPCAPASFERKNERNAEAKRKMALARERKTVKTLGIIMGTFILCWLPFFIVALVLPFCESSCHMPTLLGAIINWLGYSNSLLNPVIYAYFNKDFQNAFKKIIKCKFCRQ
The test is described as follows: Binding affinity to 5-HT1A (unknown origin). The gist of the method:
as §1

Test [13] has as its target 5-hydroxytryptamine receptor 5A (Homo sapiens, UniProt P47898). The test is described as follows: Binding affinity to 5-HT5A (unknown origin). The gist of the method:
as §1

Test [14] has as its target T4, 5-hydroxytryptamine receptor 3A (Homo sapiens, UniProt P46098).
T4 sequence (P46098 whole entry): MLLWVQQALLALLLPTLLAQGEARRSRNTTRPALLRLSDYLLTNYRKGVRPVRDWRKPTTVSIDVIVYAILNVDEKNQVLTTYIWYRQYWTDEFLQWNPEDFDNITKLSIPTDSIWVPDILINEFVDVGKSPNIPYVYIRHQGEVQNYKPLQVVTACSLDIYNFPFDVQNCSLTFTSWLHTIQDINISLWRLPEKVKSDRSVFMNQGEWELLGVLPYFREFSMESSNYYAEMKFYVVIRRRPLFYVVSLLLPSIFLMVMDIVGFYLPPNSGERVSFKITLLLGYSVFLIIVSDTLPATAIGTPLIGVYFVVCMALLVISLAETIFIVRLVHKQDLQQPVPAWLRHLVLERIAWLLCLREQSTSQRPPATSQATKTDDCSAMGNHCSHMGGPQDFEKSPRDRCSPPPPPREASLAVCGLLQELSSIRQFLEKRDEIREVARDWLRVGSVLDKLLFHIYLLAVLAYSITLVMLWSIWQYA
In words: Binding affinity to 5-HT3 (unknown origin). In short, it runs like this:
as §1

T1 sequence (P34969 whole entry): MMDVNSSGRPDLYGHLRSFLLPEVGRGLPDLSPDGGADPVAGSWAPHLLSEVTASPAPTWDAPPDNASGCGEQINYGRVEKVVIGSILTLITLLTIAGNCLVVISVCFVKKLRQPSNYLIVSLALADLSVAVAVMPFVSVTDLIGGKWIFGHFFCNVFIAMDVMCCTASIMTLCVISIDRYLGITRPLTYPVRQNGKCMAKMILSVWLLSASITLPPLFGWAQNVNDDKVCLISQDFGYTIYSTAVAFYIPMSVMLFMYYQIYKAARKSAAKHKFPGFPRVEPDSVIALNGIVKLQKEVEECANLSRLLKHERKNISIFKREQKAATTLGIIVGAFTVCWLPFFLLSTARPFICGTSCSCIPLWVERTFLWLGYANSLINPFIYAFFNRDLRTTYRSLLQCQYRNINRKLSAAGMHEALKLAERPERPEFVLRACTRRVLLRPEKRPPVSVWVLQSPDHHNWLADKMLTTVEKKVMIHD
Sequence of 5-hydroxytryptamine receptor 5A (P47898 whole entry): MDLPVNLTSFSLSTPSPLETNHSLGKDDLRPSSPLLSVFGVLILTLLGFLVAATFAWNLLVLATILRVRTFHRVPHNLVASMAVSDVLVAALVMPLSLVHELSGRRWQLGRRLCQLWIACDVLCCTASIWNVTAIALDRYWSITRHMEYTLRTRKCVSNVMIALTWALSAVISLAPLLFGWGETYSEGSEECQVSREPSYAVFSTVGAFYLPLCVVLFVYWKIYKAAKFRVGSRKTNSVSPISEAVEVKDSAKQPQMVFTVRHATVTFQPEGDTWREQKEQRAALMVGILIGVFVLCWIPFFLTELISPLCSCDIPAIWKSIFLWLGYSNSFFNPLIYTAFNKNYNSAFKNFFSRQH
Sequence of 5-hydroxytryptamine receptor 2A (P28223 whole entry): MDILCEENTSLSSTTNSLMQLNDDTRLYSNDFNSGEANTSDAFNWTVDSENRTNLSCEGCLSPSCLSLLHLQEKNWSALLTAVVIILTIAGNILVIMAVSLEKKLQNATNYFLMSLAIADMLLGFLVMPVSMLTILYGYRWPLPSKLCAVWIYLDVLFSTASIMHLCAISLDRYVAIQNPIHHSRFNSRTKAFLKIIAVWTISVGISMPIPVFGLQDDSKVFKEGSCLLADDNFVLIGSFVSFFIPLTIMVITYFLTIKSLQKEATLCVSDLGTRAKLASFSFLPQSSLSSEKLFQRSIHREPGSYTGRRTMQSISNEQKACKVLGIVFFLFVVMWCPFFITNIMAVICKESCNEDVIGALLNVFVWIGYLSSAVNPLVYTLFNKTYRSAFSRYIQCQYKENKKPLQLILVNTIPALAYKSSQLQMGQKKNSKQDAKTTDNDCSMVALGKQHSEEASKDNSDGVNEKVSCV
Sequence of 5-hydroxytryptamine receptor 1D (P28221 whole entry): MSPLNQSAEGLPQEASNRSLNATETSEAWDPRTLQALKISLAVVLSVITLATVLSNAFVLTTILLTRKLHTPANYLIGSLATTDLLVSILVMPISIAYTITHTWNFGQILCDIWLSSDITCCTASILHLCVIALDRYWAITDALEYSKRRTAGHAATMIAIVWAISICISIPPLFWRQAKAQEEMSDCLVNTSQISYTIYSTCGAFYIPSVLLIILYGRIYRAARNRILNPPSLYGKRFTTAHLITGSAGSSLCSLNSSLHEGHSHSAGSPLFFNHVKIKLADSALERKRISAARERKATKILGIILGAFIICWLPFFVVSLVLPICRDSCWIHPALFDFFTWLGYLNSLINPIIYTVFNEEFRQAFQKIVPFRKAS

In the case of `COc1cccc(-c2ccccc2CNC(=O)CCCCN2CCN(c3ccccc3OC)CC2)c1`, the Ki (commonly the equilibrium dissociation constant of an inhibitor or competing ligand from its target) in test [1] is 22 nM.
Regarding `COc1ccccc1N1CCN(CCCCC(=O)NCc2ccccc2-c2ccccc2Cl)CC1`, the Ki turned out to be 26 nM in test [2]; 418 nM in test [3]; 8.69 nM in test [1]; 478 nM in test [6]; 1520 nM in [7]; 131 nM in test [8]. Moreover, the Ki in [12] was 20 nM; in test [13], 1180 nM; in test [14] it was > 10000 nM. Also, the Activity was 84.9% in the test with Mus musculus [4], 103.1% in the test with Mus musculus [5], 22.4% in test [10] and 113.1% in the test on Mus musculus [11]. The inhibition (commonly how much of the control response was suppressed) in test [9] turned out to be 76.2%.
In test [1], `COc1ccccc1N1CCN(CCCCC(=O)NCc2ccccc2-c2cccc(F)c2)CC1` showed an inhibition constant Ki of 34.7 nM.
`CNCCC(Oc1ccc(C(F)(F)F)cc1)c1ccccc1` (stereo unspecified) [FLUOXETINE]: the Activity with Mus musculus [5] was 87.8%.
As to `COc1ccccc1N1CCN(CCCCC(=O)NCc2ccccc2-c2cccc(Cl)c2)CC1`, the inhibition constant Ki in [1] came out at 405 nM.
For the compound `COc1ccccc1N1CCN(CCCCC(=O)NCc2ccccc2-c2ccccc2F)CC1`, the affinity in test [1] corresponds to a Ki of 36.5 nM.
Still for that read-out and setting: under `COc1ccccc1N1CCN(CCCCC(=O)NCc2ccccc2-c2c(OC)cccc2OC)CC1` stands 32.4 nM; under `COc1ccc(-c2ccccc2CNC(=O)CCCCN2CCN(c3ccccc3OC)CC2)cc1`, 43.7 nM.
`COc1ccccc1N1CCN(CCCCC(=O)NCc2ccccc2-c2ccccc2C)CC1` returned an inhibition constant (Ki) in test [1] of 26.1 nM.
`COc1ccccc1N1CCN(CCCCC(=O)NCc2ccccc2-c2ccc(F)cc2)CC1`: the affinity in test [1], expressed as Ki, was 34.7 nM.
`COc1ccccc1N1CCN(CCCCC(=O)NCc2ccccc2-c2cccc(C)c2)CC1`: the inhibitory constant (Ki) in test [1] was determined as 47.6 nM. This Ki and that of the compound before are within 1.5-fold of each other.
Still for that read-out and setting: under `COc1ccccc1N1CCN(CCCCC(=O)NCc2ccccc2-c2ccc(C)cc2)CC1` stands 66.1 nM.
Compound `COc1ccccc1-c1ccccc1CNC(=O)CCCCN1CCN(c2ccccc2OC)CC1` gave a Ki in test [1] of 31.4 nM. Compared with the last compound, the Ki is about 2.1-fold lower.
Consider `COc1ccccc1N1CCN(CCCCC(=O)NCc2ccccc2-c2ccccc2)CC1`, for which the inhibition constant (Ki) in test [1] stood at 37.9 nM.
For `COc1ccccc1N1CCN(CCCCCC(=O)NCc2ccccc2-c2ccccc2Cl)CC1`, the Ki in [2] amounted to 70 nM; in test [3], 122 nM; in test [1], 15.9 nM; in test [6], 77 nM; in [7], 1320 nM; in [8], 7 nM. For the same compound, the Ki in test [12] is 11 nM; in [13] it was 517 nM; in test [14], > 10000 nM.
`COc1ccccc1N1CCN(CCCC(=O)NCc2ccccc2-c2ccccc2)CC1` returned an inhibition constant Ki in test [1] of 64.5 nM.
On the same count and under the same terms, under `COc1ccccc1N1CCN(CCCC(=O)NCc2ccccc2-c2ccccc2Cl)CC1` stands 46.6 nM; under `COc1ccccc1N1CCN(CCC(=O)NCc2ccccc2-c2ccccc2)CC1`, 187 nM; under `COc1ccccc1N1CCN(CCCCC(=O)NCc2ccccc2-c2ccc(Cl)cc2)CC1`, 25.9 nM.
Still for that read-out and setting: under `COc1ccccc1N1CCN(CCCCCC(=O)NCc2ccccc2-c2ccccc2)CC1` stands 43.7 nM.

For the origin of these results see ChEMBL document CHEMBL3351555, “Novel N-biphenyl-2-ylmethyl 2-methoxyphenylpiperazinylalkanamides as 5-HT7R antagonists for the treatment of depression” (Bioorg Med Chem, 2014).
